Results on one compound are retold here after ChEMBL document CHEMBL5608187, “Discovery of pyridoquinoxaline-based new P-gp inhibitors as coadjutant against Multi Drug Resistance in cancer” (Eur J Med Chem, 2024).

The source made the active and inactive calls. No cut-off for these calls is given here.

Data set [1] deals with SK-HEP1. In words: Cytotoxicity against human SK-HEP1 cells assessed as inhibition of cell growth at 4 uM incubated for 72 hrs by SiR-DNA/CellTox Green Dye based fluorescence analysis. Type of data set: toxicity. As to conditions: sk-hep1, 72 h. In outline:
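Single-agent control at 4 µM, no anticancer drug. 500 cells/well with SiR-DNA and CellTox Green; imaged at addition and 72 h. Live count = total nuclei minus dead cells, expressed as percent growth. Three technical replicates.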

Data set [2] concerns HuP-T3. In words: Coadjutant activity against multidrug resistance in human Hup-T3 cells assessed as potentiation of vincristine-induced cell growth inhibition by measuring cell growth at 4 uM incubated for 72 hrs in presence of 0.02 to 20 uM vincristine by SiR-DNA/CellTox Green Dye based fluorescence analysis. It is filed as functional. Also noted: scale not given: the % may be the effect or the level left. In outline:
(§1)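 Growth by live-cell imaging: 500 cells/well plated with SiR-DNA and CellTox Green dye; serial dilutions in phenol-red-free complete medium added next day. Imaged at addition and at 72 h. Live cells = SiR-DNA nuclei minus CellTox-positive dead cells; percentage growth calculated. Three technical replicates; two-tailed t-test. Inhibitor paired with anticancer drug at fixed or scaled levels.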

In data set [3] the target is T1, ATP-dependent translocase ABCB1 (Homo sapiens, UniProt P08183). In words: Inhibition of P-gp in human HCT-15 cells assessed as increase in green fluorescence intensity at 1 to 10 uM incubated for 15 mins followed by incubation with EFFLUX-ID Green Detection Reagent and Hoeschst-33342 dye and measured after 30 mins by fluorescence analysis. Type of data set: cell-based. As to conditions: hct-15, 0.25 h, dose 1-10 µM. Summed up:
(§2)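 5000 cells/well in phenol-red-free medium plated 24 h before; compounds 0.1, 1, 10 µM for 15 min, then EFLUXX-ID Green reagent (1:200) plus Hoechst-33342 1 µg/mL, 30 min 37 °C. Widefield imaging; median green intensity from 250 cells per well normalized to untreated wells. Mean ± SD of three wells; one-tailed t-test.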

The subject of data set [4] is HuP-T3. In words: Coadjutant activity against multidrug resistance in human HuP-T3 cells assessed as potentiation of cisplatin-induced cell growth inhibition at 0.25 to 4 uM incubated for 72 hrs in presence of 0.25 uM cisplatin by SiR-DNA/CellTox Green Dye based fluorescence analysis. Type of data set: functional. To be noted: dose 0.25-4 µM. Summed up: (§3)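 Cisplatin co-treatment, 72 h imaging growth assay (SiR-DNA nuclei minus CellTox Green dead cells, 500 cells/well, phenol-red-free medium). Combinations: inhibitor fixed with cisplatin 0.1–100 µM, or cisplatin fixed at 0.25 µM with inhibitor 0.25–4 µM. Three technical replicates, mean ± SD; two-tailed t-test.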

In data set [5] the target is T1, ATP-dependent translocase ABCB1. In words: Inhibition of P-gp in human HT1197 cells assessed as increase in green fluorescence intensity at 0.1 to 10 uM incubated for 15 mins followed by incubation with EFFLUX-ID Green Detection Reagent and Hoeschst-33342 dye and measured after 30 mins by fluorescence analysis. Type of data set: cell-based. As to conditions: ht1197, 0.25 h, dose 0.1-10 µM. In outline:
as §2

For data set [6], the target named is Voltage-dependent L-type calcium channel subunit alpha-1C (Rattus norvegicus, UniProt P22002). Put plainly: Inhibition of Cav1.2 in Wistar rat tail artery smooth muscle cells assessed as inhibition of Ba2+ current at 0.3 to 10 uM at holding potential of -50 mV by whole cell patch clamp analysis. To be noted: dose 0.3-10 µM. It is filed as toxicity, tissue-based. In outline: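 Freshly dissociated rat tail main artery myocytes (collagenase XI, 37 °C). Whole-cell patch clamp, 20–22 °C; Cs-based internal, external with 30 mM TEA and 5 mM Ba2+. IBa1.2 evoked by 250-ms steps to 10 mV from −50 mV at 0.067 Hz; compound added cumulatively 0.3–10 µM; leak subtracted using 10 µM nifedipine. Amplitude as percent of control, n = 5.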
(Patch clamp records ionic current or voltage across a cell membrane.)

The test system of another data set is A704. Put plainly: Coadjutant activity against multidrug resistance in human A704 cells assessed as potentiation of etoposide-induced cell growth inhibition at 4 uM incubated for 72 hrs in presence of 0.04 to 40 uM etoposide by SiR-DNA/CellTox Green Dye based fluorescence analysis. Type of data set: functional. In outline:
as §1

For another data set, the system named is HCT-116 (Homo sapiens). Put plainly: Coadjutant activity against multidrug resistance in human HCT-116 cells assessed as potentiation of cisplatin-induced cell growth inhibition at 0.25 to 4 uM incubated for 72 hrs in presence of 0.25 uM cisplatin by SiR-DNA/CellTox Green Dye based fluorescence analysis. As to conditions: dose 0.25-4 µM.
Data set [7] has as its system U-87 MG. In words: Coadjutant activity against multidrug resistance in human U-87 MG cells assessed as potentiation of vincristine-induced cell growth inhibition at 4 uM incubated for 72 hrs in presence of 0.02 to 20 uM vincristine by SiR-DNA/CellTox Green Dye based fluorescence analysis. It is filed as functional. As to conditions: U-87MG ATCC. In outline: as §1

Data set [8] relates to U-87 MG. In words: Coadjutant activity against multidrug resistance in human U-87 MG cells assessed as potentiation of etoposide-induced cell growth inhibition at 4 uM incubated for 72 hrs in presence of 0.04 to 40 uM etoposide by SiR-DNA/CellTox Green Dye based fluorescence analysis. To be noted: U-87MG ATCC. Type of data set: functional. Summed up:
as §1

The subject of another data set is HT-29. In words: Coadjutant activity against multidrug resistance in human HT-29 cells assessed as potentiation of cisplatin-induced cell growth inhibition at 0.25 to 4 uM incubated for 72 hrs in presence of 0.25 uM cisplatin by SiR-DNA/CellTox Green Dye based fluorescence analysis. It is filed as functional. To be noted: dose 0.25-4 µM. In outline:
as §3

The next data set has as its system HMC3. In words: Cytotoxicity against human HMC3 cells assessed as effect on cell viability at 0.1 to 100 uM incubated for 24 to 72 hrs by MTT assay. It is filed as toxicity, cell-based. As to conditions: hmc3, 100 µM, dose lower 0.1 µM, time lower 24 hrs, dose upper 100 µM, time upper 72 hrs. Summed up: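 HMC3 microglia in high-glucose DMEM/10% FBS, 37 °C 5% CO2, treated 0.1–100 µM for 24, 48 or 72 h; vehicle-treated controls. MTT 0.5 mg/mL, 4 h 37 °C, formazan dissolved in DMSO, read at 540 nm; viability as percent of control. Three independent experiments in triplicate, mean ± S.E.M., one-way ANOVA with Tukey.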

The test system of data set [9] is SK-HEP1. Put plainly: Coadjutant activity against multidrug resistance in human SK-HEP1 cells assessed as potentiation of cisplatin-induced cell growth inhibition at 4 uM incubated for 72 hrs in presence of 0.1 to 100 uM cisplatin by SiR-DNA/CellTox Green Dye based fluorescence analysis. It is filed as functional. In outline: as §3
The test system of a further data set is SK-N-SH. In words: Coadjutant activity against multidrug resistance in human SK-N-SH cells assessed as potentiation of etoposide-induced cell growth inhibition at 4 uM incubated for 72 hrs in presence of 0.04 to 40 uM etoposide by SiR-DNA/CellTox Green Dye based fluorescence analysis. Type of data set: functional. Summed up:
as §1

In data set [10] the target is T1, ATP-dependent translocase ABCB1. Put plainly: Inhibition of P-gp in human HCT-15 cells assessed as increase in green fluorescence intensity at 0.1 to 10 uM incubated for 15 mins followed by incubation with EFFLUX-ID Green Detection Reagent and Hoeschst-33342 dye and measured after 30 mins by fluorescence analysis. It is filed as cell-based. To be noted: hct-15, 0.25 h, dose 0.1-10 µM. Summed up: as §2

The target is the same in data set [11]. Put plainly: Inhibition of P-gp in human HCT-15 cells assessed as fold increase in green fluorescence intensity at 10 uM incubated for 15 mins followed by incubation with EFFLUX-ID Green Detection Reagent and Hoeschst-33342 dye and measured after 30 mins by fluorescence analysis relative to control. Type of data set: cell-based. To be noted: hct-15, 0.25 h. Summed up:
as §2

T1 sequence (P08183 whole entry): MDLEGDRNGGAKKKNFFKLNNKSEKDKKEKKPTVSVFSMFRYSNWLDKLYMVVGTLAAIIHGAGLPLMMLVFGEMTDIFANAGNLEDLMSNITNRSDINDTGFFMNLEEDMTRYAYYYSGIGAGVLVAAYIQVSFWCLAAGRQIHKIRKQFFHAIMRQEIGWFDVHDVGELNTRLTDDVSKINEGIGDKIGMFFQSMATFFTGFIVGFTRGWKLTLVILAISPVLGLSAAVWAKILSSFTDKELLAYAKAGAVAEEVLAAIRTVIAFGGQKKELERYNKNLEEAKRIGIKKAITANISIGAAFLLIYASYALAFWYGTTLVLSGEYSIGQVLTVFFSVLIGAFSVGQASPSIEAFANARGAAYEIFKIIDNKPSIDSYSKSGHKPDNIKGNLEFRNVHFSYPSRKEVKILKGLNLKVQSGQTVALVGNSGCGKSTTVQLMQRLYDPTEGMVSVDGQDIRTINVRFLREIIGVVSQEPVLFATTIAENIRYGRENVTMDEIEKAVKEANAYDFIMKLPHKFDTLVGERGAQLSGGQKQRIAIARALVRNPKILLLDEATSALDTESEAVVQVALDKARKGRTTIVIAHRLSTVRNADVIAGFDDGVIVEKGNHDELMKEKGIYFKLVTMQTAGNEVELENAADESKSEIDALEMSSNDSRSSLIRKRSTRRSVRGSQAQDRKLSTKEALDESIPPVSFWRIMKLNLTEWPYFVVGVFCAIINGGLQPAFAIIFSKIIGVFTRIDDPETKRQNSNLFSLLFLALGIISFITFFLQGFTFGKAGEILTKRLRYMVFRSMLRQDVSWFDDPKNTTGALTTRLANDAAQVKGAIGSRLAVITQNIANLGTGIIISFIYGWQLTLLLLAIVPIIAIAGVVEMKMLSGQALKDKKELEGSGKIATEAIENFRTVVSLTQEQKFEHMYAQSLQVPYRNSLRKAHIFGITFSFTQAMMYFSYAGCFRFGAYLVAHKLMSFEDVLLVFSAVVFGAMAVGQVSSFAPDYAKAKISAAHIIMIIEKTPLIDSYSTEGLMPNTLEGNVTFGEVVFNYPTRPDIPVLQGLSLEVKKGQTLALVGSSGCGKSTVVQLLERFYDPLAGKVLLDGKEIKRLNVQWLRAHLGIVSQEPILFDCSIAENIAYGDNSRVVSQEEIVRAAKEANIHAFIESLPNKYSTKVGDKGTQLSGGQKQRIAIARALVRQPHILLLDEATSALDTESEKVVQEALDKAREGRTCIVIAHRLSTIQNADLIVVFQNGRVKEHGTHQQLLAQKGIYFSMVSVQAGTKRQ
Chain of Voltage-dependent L-type calcium channel subunit alpha-1C (P22002 whole entry): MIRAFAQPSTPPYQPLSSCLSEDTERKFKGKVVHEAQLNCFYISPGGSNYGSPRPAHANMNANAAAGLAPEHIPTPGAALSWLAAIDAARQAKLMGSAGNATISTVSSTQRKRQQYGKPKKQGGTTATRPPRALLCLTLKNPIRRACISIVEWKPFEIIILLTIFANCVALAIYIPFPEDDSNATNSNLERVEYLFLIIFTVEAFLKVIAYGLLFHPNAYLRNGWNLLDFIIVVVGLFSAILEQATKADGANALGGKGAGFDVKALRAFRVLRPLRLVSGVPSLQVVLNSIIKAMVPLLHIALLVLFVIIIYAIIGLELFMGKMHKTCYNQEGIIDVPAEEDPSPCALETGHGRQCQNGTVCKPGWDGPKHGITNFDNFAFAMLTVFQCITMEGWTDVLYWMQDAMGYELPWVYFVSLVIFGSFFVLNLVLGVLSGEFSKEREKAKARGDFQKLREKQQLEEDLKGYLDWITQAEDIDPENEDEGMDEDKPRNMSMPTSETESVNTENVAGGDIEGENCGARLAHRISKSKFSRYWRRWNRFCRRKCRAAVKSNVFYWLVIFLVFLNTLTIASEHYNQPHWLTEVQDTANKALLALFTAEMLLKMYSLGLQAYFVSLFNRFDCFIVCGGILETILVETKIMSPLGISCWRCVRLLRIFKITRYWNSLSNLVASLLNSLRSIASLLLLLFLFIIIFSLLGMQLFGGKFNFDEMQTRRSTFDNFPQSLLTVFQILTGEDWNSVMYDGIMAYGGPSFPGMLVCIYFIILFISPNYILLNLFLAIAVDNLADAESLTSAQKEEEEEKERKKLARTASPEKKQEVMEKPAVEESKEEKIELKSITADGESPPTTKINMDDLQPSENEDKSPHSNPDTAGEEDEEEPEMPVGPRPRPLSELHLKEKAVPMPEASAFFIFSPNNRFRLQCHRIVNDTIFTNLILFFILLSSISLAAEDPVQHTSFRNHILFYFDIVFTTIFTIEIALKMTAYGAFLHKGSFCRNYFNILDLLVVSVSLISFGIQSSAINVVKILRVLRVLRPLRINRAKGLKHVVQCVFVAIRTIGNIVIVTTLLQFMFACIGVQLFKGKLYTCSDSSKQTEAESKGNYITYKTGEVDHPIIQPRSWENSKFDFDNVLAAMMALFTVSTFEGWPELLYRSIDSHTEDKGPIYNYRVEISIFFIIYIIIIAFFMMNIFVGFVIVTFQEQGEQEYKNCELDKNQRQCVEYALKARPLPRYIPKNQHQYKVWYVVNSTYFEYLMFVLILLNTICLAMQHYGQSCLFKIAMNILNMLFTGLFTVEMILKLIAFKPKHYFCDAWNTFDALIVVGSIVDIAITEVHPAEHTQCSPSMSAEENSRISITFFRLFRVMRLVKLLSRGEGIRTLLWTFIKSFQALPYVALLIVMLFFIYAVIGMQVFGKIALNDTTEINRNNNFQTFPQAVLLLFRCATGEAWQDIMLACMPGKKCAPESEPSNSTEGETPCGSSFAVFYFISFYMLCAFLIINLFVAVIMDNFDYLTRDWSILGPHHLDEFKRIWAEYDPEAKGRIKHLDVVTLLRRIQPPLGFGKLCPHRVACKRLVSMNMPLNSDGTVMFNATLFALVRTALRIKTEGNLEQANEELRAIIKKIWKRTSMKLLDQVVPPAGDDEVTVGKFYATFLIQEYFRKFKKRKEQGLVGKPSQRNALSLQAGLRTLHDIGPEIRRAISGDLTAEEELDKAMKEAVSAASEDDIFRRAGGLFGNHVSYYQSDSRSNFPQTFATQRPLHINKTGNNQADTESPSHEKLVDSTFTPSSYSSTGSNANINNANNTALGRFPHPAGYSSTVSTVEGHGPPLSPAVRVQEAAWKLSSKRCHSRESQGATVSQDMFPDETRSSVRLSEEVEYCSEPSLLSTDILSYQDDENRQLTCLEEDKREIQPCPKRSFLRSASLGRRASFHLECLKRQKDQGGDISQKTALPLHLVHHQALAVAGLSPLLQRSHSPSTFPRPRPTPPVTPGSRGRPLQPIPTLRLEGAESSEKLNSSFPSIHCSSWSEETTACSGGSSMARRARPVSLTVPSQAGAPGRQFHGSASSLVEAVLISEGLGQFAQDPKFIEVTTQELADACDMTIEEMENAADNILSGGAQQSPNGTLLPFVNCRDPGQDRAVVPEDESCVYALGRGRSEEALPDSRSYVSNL

Consider `O=C(Nc1ccccc1)c1ccccc1OCc1nc2cc3cccnc3cc2nc1COc1ccccc1C(=O)Nc1ccccc1`, for which the Activity entry in the data set with SK-HEP1 [1] was “Non-Toxic”; with HuP-T3 [2] it was 50%; in the data set on HMC3, “Non-Toxic”. Further, the “inhibition (INH)” value was “Active” in data set [3], “Not Active” in data set [5], “Not Active” in data set [6] and “Active” in data set [10]. Also, the outcome in the data set with HuP-T3 [4], in the data set with HCT-116 (Homo sapiens), in the data set on HT-29 and in the data set on SK-HEP1 [9] was inactive. Moreover, the outcome in the data set on A704, in the data set with U-87 MG [7], with U-87 MG [8] and with SK-N-SH was Active. In addition, the “fold change (FC)” value in data set [11] is reported as 2.
